Active and inactive are the calls of the source. No cut-off for these calls is given here.
Legend:
[1] = target: Histone deacetylase 1/2/3 (Homo sapiens) (UniProt Q13547+O15379+Q92769); experiment: Inhibition of HDAC1/2/3 in human MCF7 cells assessed as increase in histone H3 acetylation at 10 to 20 uM incubated for 24 hrs by Western blot analysis; format: cell-based; conditions: dose 10-20 µM
PC-3M-luc [2] = experiment: Cytotoxicity against human PC-3M-luc cells assessed as reduction in cell viability incubated for 72 hrs by MTS assay; format: functional, cell-based
Method in brief: (§1)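 Cell viability EC50 from at least two independent experiments, each run in triplicate. Results are compared by t-test.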

[3] = target: Histone deacetylase 5 (Homo sapiens) (UniProt Q9UQL6); experiment: Inhibition of HDAC5 (unknown origin) using Abz-SRGGK(STFA)FRR-NH2 as substrate at 6 to 20000 nM preincubated for 5 mins followed by substrate addition and measured every 30 secs for 30 mins by continuous fluorescence based assay; conditions: dose 6-20000 nM, time 35.0 min
Method in brief: (§2)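 Continuous fluorescence assay in 20 mM HEPES pH 7.4, 140 mM NaCl, 10 mM KCl, 1 mM TCEP, 0.2 mg/mL BSA, 3% DMSO final. Enzyme (HDAC4 5 nM, HDAC5 10 nM, HDAC7 5 nM, HDAC9 20 nM) preincubated with inhibitor at room temperature. HDAC10 (5 nM) instead in 20 mM HEPES pH 7.4, 0.5 mg/mL BSA. Initial slope used as activity.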

[4] = target: NAD-dependent protein deacylase sirtuin-5, mitochondrial (Homo sapiens) (UniProt Q9NXA8); experiment: Inhibition of Sirt5 (unknown origin) using Bz-GVLK(Succ)EYGV-NH2 as substrate at 20 to 500 uM preincubated for 5 mins followed by enzyme addition and measured after 5 mins by RP-HPLC analysis; conditions: dose 20-500 µM, time 10.0 min
Method in brief: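 Discontinuous HPLC assay, 120 µL in 20 mM Tris pH 7.8, 150 mM NaCl, 5 mM MgCl2, 0.2 mg/mL BSA, 5% DMSO. Inhibitor preincubated at 37 °C with NAD+ (1 mM) and substrate (Sirt5 5 µM; Sirt6 20 µM). Started with enzyme (Sirt5 100 nM; Sirt6 500 nM). Quenched with TFA/ACN. Sirt5 read by A220, Sirt6 by A360 (nitrotyrosine). Performed once in duplicates; IC50 by nonlinear regression.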

[5] = target: Histone deacetylase 4 (Homo sapiens) (UniProt P56524); experiment: Inhibition of HDAC4 (unknown origin) using Abz-SRGGK(STFA)FRR-NH2 as substrate at 6 to 20000 nM preincubated for 5 mins followed by substrate addition and measured every 30 secs for 30 mins by continuous fluorescence based assay; conditions: dose 6-20000 nM, time 35.0 min; method in brief: as §2
PC-3M-luc [6] = conditions: Homo sapiens, dose 20.0 µM, time 5.0 hrs
MCF7 = experiment: Cytotoxicity against human MCF7 cells assessed as reduction in cell viability incubated for 72 hrs by MTT assay; format: functional, cell-based; method in brief: as §1
[7] = target: T1, Histone deacetylase 7 (Homo sapiens) (UniProt Q8WUI4); experiment: Inhibition of HDAC7 (unknown origin) using Abz-SRGGK(STFA)FRR-NH2 as substrate at 6 to 20000 nM preincubated for 5 mins followed by substrate addition and measured every 30 secs for 30 mins by continuous fluorescence based assay; conditions: dose 6-20000 nM, time 35.0 min; method in brief: as §2
T1 sequence (whole entry): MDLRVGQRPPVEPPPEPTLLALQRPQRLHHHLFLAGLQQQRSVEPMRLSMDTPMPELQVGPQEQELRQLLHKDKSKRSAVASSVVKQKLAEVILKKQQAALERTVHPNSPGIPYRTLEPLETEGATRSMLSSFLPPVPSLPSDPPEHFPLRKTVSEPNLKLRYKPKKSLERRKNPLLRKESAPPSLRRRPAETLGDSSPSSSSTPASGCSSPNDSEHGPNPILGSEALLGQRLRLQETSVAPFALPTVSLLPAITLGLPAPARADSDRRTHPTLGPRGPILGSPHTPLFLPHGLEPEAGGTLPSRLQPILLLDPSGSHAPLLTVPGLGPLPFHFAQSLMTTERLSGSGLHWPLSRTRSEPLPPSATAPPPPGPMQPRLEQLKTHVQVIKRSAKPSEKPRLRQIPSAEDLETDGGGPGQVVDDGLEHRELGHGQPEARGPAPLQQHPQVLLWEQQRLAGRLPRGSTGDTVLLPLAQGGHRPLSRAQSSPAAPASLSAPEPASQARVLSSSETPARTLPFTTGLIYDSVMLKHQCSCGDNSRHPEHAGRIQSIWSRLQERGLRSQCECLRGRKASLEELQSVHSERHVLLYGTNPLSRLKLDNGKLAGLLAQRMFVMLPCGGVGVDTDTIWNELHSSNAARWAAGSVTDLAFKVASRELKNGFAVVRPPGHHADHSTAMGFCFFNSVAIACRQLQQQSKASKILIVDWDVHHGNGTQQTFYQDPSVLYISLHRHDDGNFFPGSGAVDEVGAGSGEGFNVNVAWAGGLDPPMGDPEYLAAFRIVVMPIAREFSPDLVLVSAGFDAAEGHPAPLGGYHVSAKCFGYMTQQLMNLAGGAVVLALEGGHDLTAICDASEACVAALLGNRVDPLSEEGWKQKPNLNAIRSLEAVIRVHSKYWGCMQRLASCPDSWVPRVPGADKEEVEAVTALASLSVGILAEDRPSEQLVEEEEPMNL

[8] = target: T2, Polyamine deacetylase HDAC10 (Homo sapiens) (UniProt Q969S8); experiment: Inhibition of HDAC10 (unknown origin) using Abz-SRGGK(STFA)FRR-NH2 as substrate at 6 to 20000 nM preincubated for 5 mins followed by substrate addition and measured every 30 secs for 30 mins by continuous fluorescence based assay; conditions: dose 6-20000 nM, time 35.0 min; method in brief: as §2
T2 sequence (whole entry): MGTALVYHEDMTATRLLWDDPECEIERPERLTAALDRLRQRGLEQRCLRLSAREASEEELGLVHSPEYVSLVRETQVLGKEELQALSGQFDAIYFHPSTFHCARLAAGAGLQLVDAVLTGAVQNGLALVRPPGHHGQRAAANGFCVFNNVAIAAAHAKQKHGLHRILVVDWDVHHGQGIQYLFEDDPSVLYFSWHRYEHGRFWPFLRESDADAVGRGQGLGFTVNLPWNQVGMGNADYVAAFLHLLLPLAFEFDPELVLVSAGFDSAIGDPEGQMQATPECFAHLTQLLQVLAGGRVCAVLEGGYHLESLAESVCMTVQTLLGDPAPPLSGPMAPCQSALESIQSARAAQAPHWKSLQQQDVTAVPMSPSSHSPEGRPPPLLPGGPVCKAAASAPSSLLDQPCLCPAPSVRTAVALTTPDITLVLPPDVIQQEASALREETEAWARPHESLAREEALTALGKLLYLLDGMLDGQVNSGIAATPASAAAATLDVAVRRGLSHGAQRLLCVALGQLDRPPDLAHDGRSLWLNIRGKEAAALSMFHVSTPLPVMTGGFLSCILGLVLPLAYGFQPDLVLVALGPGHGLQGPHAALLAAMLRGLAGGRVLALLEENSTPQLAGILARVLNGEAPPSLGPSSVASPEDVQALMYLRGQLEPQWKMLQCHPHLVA

Chain of Histone deacetylase 4 (Homo sapiens) (P56524 whole entry): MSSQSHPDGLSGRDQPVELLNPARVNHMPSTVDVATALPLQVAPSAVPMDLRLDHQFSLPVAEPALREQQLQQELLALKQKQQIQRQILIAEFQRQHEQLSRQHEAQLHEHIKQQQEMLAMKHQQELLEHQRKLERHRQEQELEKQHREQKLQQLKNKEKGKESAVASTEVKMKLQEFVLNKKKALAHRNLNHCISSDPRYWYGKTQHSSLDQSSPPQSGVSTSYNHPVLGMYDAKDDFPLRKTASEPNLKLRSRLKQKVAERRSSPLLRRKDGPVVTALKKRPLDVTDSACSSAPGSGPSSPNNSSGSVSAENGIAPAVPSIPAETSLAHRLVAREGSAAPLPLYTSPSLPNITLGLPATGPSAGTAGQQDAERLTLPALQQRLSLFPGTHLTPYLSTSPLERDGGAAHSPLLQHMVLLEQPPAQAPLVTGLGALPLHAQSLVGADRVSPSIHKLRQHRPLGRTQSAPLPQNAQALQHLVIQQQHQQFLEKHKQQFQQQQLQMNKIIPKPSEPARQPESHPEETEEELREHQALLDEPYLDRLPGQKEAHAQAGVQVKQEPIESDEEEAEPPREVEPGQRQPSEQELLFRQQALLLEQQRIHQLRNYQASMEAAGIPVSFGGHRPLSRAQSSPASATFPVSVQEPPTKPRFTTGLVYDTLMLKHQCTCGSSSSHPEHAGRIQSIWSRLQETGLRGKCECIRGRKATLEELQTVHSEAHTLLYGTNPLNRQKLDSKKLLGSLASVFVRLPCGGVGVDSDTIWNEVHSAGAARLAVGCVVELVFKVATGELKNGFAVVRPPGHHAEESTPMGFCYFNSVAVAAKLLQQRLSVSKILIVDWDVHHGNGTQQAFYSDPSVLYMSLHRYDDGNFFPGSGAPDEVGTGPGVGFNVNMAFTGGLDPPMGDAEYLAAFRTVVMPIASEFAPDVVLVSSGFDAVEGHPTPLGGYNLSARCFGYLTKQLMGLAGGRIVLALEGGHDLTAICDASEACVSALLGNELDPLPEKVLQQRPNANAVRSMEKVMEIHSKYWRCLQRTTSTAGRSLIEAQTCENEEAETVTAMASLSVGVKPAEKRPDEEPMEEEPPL
Chain of Histone deacetylase 5 (Homo sapiens) (Q9UQL6 whole entry): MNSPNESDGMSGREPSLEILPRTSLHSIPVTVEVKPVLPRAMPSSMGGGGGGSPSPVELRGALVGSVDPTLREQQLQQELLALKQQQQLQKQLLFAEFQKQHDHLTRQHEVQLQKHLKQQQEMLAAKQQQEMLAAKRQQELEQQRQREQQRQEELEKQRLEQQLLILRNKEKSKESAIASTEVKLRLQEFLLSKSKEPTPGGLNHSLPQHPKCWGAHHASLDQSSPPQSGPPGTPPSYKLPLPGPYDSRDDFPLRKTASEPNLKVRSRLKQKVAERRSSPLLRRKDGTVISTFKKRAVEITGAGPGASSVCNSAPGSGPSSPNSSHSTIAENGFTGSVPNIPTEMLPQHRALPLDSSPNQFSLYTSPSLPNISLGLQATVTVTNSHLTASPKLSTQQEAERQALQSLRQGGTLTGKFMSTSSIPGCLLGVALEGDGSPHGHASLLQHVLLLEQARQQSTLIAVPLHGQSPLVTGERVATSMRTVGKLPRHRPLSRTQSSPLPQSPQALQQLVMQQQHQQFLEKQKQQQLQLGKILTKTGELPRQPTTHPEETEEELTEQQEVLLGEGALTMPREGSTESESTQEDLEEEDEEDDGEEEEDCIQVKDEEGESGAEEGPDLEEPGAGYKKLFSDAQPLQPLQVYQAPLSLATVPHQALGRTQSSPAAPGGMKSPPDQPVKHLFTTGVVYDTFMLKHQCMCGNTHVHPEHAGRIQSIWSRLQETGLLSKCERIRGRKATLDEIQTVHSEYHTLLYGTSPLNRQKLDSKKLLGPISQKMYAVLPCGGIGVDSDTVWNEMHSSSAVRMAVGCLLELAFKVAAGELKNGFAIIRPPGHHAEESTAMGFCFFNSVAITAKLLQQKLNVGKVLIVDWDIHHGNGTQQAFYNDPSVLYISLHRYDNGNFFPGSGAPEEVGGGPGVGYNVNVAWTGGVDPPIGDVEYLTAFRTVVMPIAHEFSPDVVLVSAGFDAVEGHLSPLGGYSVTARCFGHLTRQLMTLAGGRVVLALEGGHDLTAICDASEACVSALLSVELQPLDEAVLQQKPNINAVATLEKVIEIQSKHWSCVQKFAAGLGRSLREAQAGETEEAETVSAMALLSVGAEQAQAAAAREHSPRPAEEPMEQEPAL
Chain of NAD-dependent protein deacylase sirtuin-5, mitochondrial (Homo sapiens) (Q9NXA8 37-310 limits assumed): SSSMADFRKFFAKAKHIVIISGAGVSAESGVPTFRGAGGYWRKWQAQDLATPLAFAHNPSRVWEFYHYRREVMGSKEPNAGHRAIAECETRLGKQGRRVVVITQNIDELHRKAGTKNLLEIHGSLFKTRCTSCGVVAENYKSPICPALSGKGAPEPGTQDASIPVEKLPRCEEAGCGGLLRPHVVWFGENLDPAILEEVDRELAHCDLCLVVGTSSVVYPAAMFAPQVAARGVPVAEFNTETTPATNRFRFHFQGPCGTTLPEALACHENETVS

inhibition [1]: inactive
inhibition [3]: inactive
inhibition [4]: inactive
inhibition [5]: inactive
inhibition [7]: inactive
inhibition [8]: inactive
SMILES: CCCCN(Cc1ccc(C(=O)NO)cc1)C(=O)CCCCn1cc(COc2cccc(Cc3cnc(NC(=O)CSc4nc(C)cc(C)n4)s3)c2)nn1
Activity (PC-3M-luc [2]): Active
inhibition (PC-3M-luc [6]): Active
Activity (MCF7): Active

Reference: ChEMBL document CHEMBL5370658, “Development of First-in-Class Dual Sirt2/HDAC6 Inhibitors as Molecular Tools for Dual Inhibition of Tubulin Deacetylation” (J Med Chem, 2023)
